# Source: paper PMC11565791 (bioRxiv, 2025)
# Where a chain is given by its changes, count along the chain named. Numbers in names are those of the source.
# B1: phosphorylated Swi6 (pSwi6) (natural protein)
# chain: MKKGGVRSYRRSSTSKRSVIDDDSEPELPSMTKEAIASHKADSGSSDNEVESDHESKSSSKKLKENAKEEEGGEEEEEDEYVVEKVLKHRMARKGGGYEYLLKWEGYDDPSDNTWSSEADCSGCKQLIEAYWNEHGGRPEPSKRKRTARPKKPEAKEPSPKSRKTDEDKHDKDSNEKIEDVNEKTIKFADKSQEEFNENGPPSGQPNGHIESDNESKSPSQKESNESEDIQIAETPSNVTPKKKPSPEVPKLPDNRELTVKQVENYDSWEDLVSSIDTIERKDDGTLEIYLTWKNGAISHHPSTITNKKCPQKMLQFYESHLTFRENE
# B2: swi6^S18/24A: swi6 mutant S18A and S24A (protein, UniProt P40381 1-328, looked up, variant S18A S24A)
# Chromatin-associated protein …: B1 chain with S18A, S24A
# B3: swi6^loopX: ARK loop in the CD mutant (R93A and K94A) (protein, UniProt P40381 1-328, looked up, variant R93A K94A)
# Chromatin-associated protein …: B1 chain with R93A, K94A
# B4: swi6^loopX-S18/24A: double mutant of loopX and S18/24A (protein, UniProt P40381 1-328, looked up, variant S18A S24A R93A K94A)
# Chromatin-associated protein …: B1 chain with S18A, S24A, R93A, K94A
# B5: Swi6^S18/24A-GFP: C-terminally super fold-GFP tagged Swi6 S18/24A (protein, UniProt P40381 1-328, looked up, variant S18A S24A)
# Chromatin-associated protein …: B1 chain with S18A, S24A
# modifications: C-terminal superfolder GFP tag
# B6: Swi6^6S/A -GFP: C-terminally super fold-GFP tagged Swi6 6S/A (protein, UniProt P40381 1-328, looked up, variant S18A S24A S117A S192A S212A S220A)
# Chromatin-associated protein …: B1 chain with S18A, S24A, S117A, S192A, S212A, S220A
# modifications: C-terminal superfolder GFP tag
# B7: FLAG-Swi6^S18/24A: 3XFLAG tagged Swi6 S18/24A (protein, UniProt P40381 1-328, looked up, variant S18A S24A)
# Chromatin-associated protein …: B1 chain with S18A, S24A
# modifications: 3XFLAG tag
# B8: FLAG-Swi6^6S/A: 3XFLAG tagged Swi6 S18/24/117–220A (protein, UniProt P40381 1-328, looked up, variant S18A S24A S117A S192A S212A S220A)
# Chromatin-associated protein …: B1 chain with S18A, S24A, S117A, S192A, S212A, S220A
# modifications: 3XFLAG tag
# Assays:
# H3Kc9me3 mononucleosomes = experiment: Fluorescence polarization, H3Kc9me3; format: binding; conditions: for specificity for H3K9me3 mark on nucleosomes: H3Kc9me3 vs H3K9me0 nucleosomes; for tighter binding to H3Kc9me3 nucleosome than to H3K9me3 peptide: Kd nucleosome vs Kd tail peptide
# [1] = test system: H3K9me3 peptide (fluoresceinated H3 1-20); conditions: H3K9me3 vs H3K9me0 peptide; ref Canzio et al. 2011; cited from earlier work
# [2] = test system: pSwi6 (CKII-phosphorylated Swi6) (Schizosaccharomyces pombe); experiment: fluorescence polarization; conditions: histone H3 Kc9me3 (methyl-lysine analog)
# [3] = test system: pSwi6 S18/24A (CKII-phosphorylated) (Schizosaccharomyces pombe); experiment: fluorescence polarization
# genomic loci = experiment: anti-pS18-pS24 ChIP-seq; format: cell-based, S. pombe; conditions: wildtype; SFigure 8F
# How it was run: (§1)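 FLAG ChIP: strains express FLAG-tagged Swi6 variants; IP with M2 anti-FLAG. pS18-pS24 ChIP: untagged strains; IP with anti-pS18-pS24 antibody; lysis buffer also contains 0.1 mM orthovanadate and 60 mM β-glycerophosphate. Both: grown to saturation in YES at 32°C, then 2 h at 18°C. 600×10^6 cells fixed with 1.5 mM EGS (30 min), then 1% formaldehyde (30 min). Drosophila spike-in added; three technical replicates; spike-in-adjusted cpm.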
# [4] = test system: H3K9me3 peptide (fluoresceinated H3 1-20); experiment: Fluorescence polarization, H3K9me3 tail peptide; format: binding
# How it was run: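 Fluoresceinated H3 1–20 K9me3 or K9me0 peptide was fixed at 100 nM. Purified Swi6, unphosphorylated or CK2-phosphorylated, was titrated at 0–200 μM. Fluorescence polarization was read at ex 485 / em 528 nm; Kd derived by curve fitting.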
# [5] = test system: unpSwi6 (unphosphorylated Swi6) (Schizosaccharomyces pombe); experiment: fluorescence polarization; conditions: histone H3K9 unmethylated
# [6] = test system: spreading 'orange' reporter (mKO2); experiment: Flow cytometry, MAT ΔREIII HSS 'orange' spreading reporter; format: cell-based, Schizosaccharomyces pombe; conditions: for spreading phenotype: Figure 3E-J run (fully separate from Figure 1)
# How it was run: (§2)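 Strains from −80°C stocks were revived on YES plates. Cells were grown overnight in 200 μL YES at 32°C to saturation. The next morning they were diluted 1:25 in YES into mid-log phase and analysed by flow cytometry for single-cell reporter fluorescence. Compensation and analysis followed a prior protocol.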
# [7] = test system: nucleation 'green' reporter (SF-GFP); experiment: Flow cytometry, MAT ΔREIII HSS 'green' nucleation reporter; format: cell-based, Schizosaccharomyces pombe; conditions: separate experiment with Δckb1, SFigure 1J–L
# How it was run: as §2
# SEC-MALS + cross-linking = target: the molecule itself; experiment: SEC-MALS + cross-linking
# H3K9me2 = H3K9me2 ChIP-seq; format: cell-based, S. pombe
# How it was run: (§3)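 Cells were grown overnight in YES at 32°C to saturation, diluted to OD 0.03 and grown to OD 1. 300×10^6 cells were fixed with 1% formaldehyde only and quenched with glycine. Chromatin was bead-beaten and sheared, then immunoprecipitated overnight at 4°C with anti-H3K9me2 or anti-H3K9me3. Reverse-crosslinked with proteinase K at 65°C. 40 bp paired-end reads; ChIP/input signal, mean of three repeats with 95% CI.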
# H3K9me3 = H3K9me3 ChIP-seq; format: cell-based, S. pombe
# How it was run: as §3
# heterochromatin foci = experiment: Swi6-GFP live cell imaging of nuclear foci; format: cell-based, S. pombe; conditions: Figure 4E,F
# How it was run: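 Swi6-GFP strains in a Sad1-mKO2 background were grown on YES 225 agar at 32°C for 3–5 days. Cells were then cultured in liquid YES 225 at 30°C with 250 rpm shaking to OD 0.2–0.6 before live-cell imaging.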
# [8] = test system: genomic loci (nucleators, spreading zones, euchromatin); experiment: FLAG-Swi6 ChIP-seq; format: cell-based, S. pombe; conditions: for FLAG-Swi6 accumulation at nucleation sites versus wildtype: spike-in normalized, Figure 5B
# How it was run: as §1
# [9] = MAT ΔREIII HSS, mean of three repeats
molecule,measurement,setting,value
"unpSwi6: recombinant Swi6 expressed in E. coli without CKII, His tag removed by TEV",specificity for H3K9me3 mark on nucleosomes,H3Kc9me3 mononucleosomes,19.4 X
same,tighter binding to H3Kc9me3 nucleosome than to H3K9me3 peptide,H3Kc9me3 mononucleosomes,68 X
same,"specificity for H3K9me3 peptide, previously reported",[1],~ 130 X
"H3Kc9me3 (MLA) mononucleosome, 601 DNA 147 bp",binding signal (relative Kd (reference)),[2],1
same,binding signal (relative Kd (pSwi6 on H3Kc9me3 = 1)),[3]; histone H3 Kc9me3 (methyl-lysine analog),0.38
FLAG-Swi6: 3XFLAG tagged wildtype Swi6 at endogenous locus,pS18-pS24 pool versus overall FLAG-Swi6 accumulation,genomic loci,no significant differences in accumulation between the overall Swi6 pool and the pS18-pS24 pool
pSwi6: Swi6 co-expressed with Casein Kinase II (CKII) in E. coli,specificity for H3K9me3 peptide,[4]; H3K9me3 vs H3K9me0 peptide,~ 93 X
same,preference for H3K9me3 versus H3K9me2 peptides,[4]; SFigure 4C,~ 2.2 X
same,"decrease in nucleosome affinity by phosphorylation, overall (pSwi6 vs unpSwi6)",H3Kc9me3 mononucleosomes; Figure 4D,12 X
same,specificity for H3K9me3 mark on nucleosomes,H3Kc9me3 mononucleosomes,19 X
same,tighter binding to H3Kc9me3 nucleosome than to H3K9me3 peptide,H3Kc9me3 mononucleosomes,1.7 X
"H3K9me0 mononucleosome, 601 DNA 147 bp",binding signal (relative Kd (pSwi6 on H3Kc9me3 = 1)),[3]; histone H3K9 unmethylated,1.67
same,Kd,[5],2330 nM
wildtype swi6: wildtype swi6 open reading frame in MAT ΔREIII HSS strain [reference compound],'orange' (spreading) reporter cells ON,"[6]; separate experiment with Δckb1, SFigure 1J–L",7.04%
same,'green' (nucleation) reporter cells ON,[7],0.36%
B1,stoichiometry N,SEC-MALS + cross-linking,8
B2,spreading phenotype,[6],more severe spreading defect than the oligomerization surface mutants alone
same,H3K9me2 in nucleators versus wildtype,"H3K9me2; 300bp bins, SFigure 2",H3K9me2 is elevated in almost all nucleators
same,H3K9me2 level at MAT locus,H3K9me2; [9],maintained similar levels of H3K9me2 to wildtype swi6
same,distance to the left of tlh2 at which H3K9me2 levels begin to drop,"H3K9me2; tel IIR, relative to wildtype",~ 6.4 kb
same,H3K9me3 level at MAT locus,H3K9me3; [9],much more closely mirrored Δswi6
same,H3K9me2 and H3K9me3 at mei4,"H3K9me3; heterochromatin island mei4, SFigure 3A",no distinguishable differences
B3,spreading phenotype,[6],moderate spreading defect
B4,spreading phenotype,[6],largely mimics that of swi6^S18/24A
B5,partitioning relative to heterochromatin foci,heterochromatin foci,partition away from heterochromatin foci
B6,partitioning relative to heterochromatin foci,heterochromatin foci,partition away from heterochromatin foci
B7,FLAG-Swi6 accumulation at nucleation sites versus wildtype,[8],decline in accumulation
same,FLAG-Swi6 accumulation at cen I & II,"[8]; versus wildtype, Figure 5E, SFigure 7A",accumulates less than wildtype within previously mapped siRNA generating centers
same,FLAG-Swi6 accumulation at H3K9me2-negative loci,"[8]; versus wildtype, Figure 5F,G",accumulates above wildtype at several H3K9me2 negative loci
B8,FLAG-Swi6 accumulation at nucleation sites versus wildtype,[8],decline in accumulation
